Experimental data from different studies.
Protocols differ between the studies behind these lines.
Target: Serine/threonine-protein kinase PAK 5 (PAK5, Homo sapiens, UniProt Q9P286)

`O=C(Nc1cnn(-c2csc(C(=O)NC3COC3)c2)c1)Nc1ccccc1Cl` gave a remaining activity of 92.1% (enzyme activity, inhibitor; 5 µM).
The remaining binding of `C[C@H]1CCN(c2nccc(-c3cnn4ncccc34)n2)C1` is reported as 100% (binding; 1 µM).
For `COc1cc(Cl)c(C(=O)N[C@@H](CN[C@H]2CC[C@@H](N)CC2)Cc2ccc(C#N)cc2)cc1-c1ccc(CN[C@H](C)c2ccc(C)cc2)o1`, the remaining activity was 103% (enzyme activity, inhibitor; 1 µM).
`CC(C)(C)c1nc2c(s1)c1nc(N)ncc1c1ccc(NS(=O)(=O)c3c(F)cccc3F)c(F)c12` gave a remaining activity of 77% (enzyme activity, inhibitor, radiometric; 1 µM).
For `C[C@@H]1CN(c2cc(-c3nn(C)c4ccc(OC5(C)CC5)cc34)ncn2)C[C@H](C)O1`, the remaining binding was 84% (cell-free assay, competition with immobilised ligand; 1 µM).
`Nc1nc(Nc2ccccc2)sc1C(=O)c1c(F)cccc1F` has a remaining activity of 66% (enzyme activity, inhibitor; 10 µM).
`Cn1nc(C(=O)NCc2ccc(C(=O)O)cc2)cc1-c1ccc2[nH]ccc2c1` gave a remaining binding of 62% (cell-free assay, competition with immobilised ligand; 0.1 µM).
For `Cc1ccc(NC(=O)c2ccc(C)c(C(F)(F)F)c2)cc1C#Cc1nn(C2CCC(O)CC2)c2ncnc(N)c12` (centres unmarked), the remaining signal was 89% (cell-free assay; 10 µM).
`Nc1nc(Nc2ccc(S(N)(=O)=O)cc2)nn1C(=O)c1c(F)cccc1F` has a remaining signal of 85.4% (cell-free assay; 0.5 µM).
`CCC(=N\O)/C(C)=C/c1ccc(F)cc1` has a remaining binding of 100% (cell-free assay, competition with immobilised ligand; 1 µM).
`CCCS(=O)(=O)Nc1ccc(F)c(C(=O)c2c[nH]c3ncc(-c4ccc(Cl)cc4)cc23)c1F` gave an inhibition of less than 10% (enzyme activity, inhibitor; 1 µM).
`Nc1ncnc2occ(-c3ccc(NC(=O)Nc4cc(C(F)(F)F)ccc4F)cc3)c12` gave a remaining signal of 60% (cell-free assay, inhibitor; 20 µM).
With `Cc1cc(NC(=O)c2cccc3cc(-c4cccc5[nH]nc(N)c45)ccc23)ccc1F` the activity vs control was 88% (enzyme activity, inhibitor; 0.1 µM).
With `COc1cc2ncnc(Nc3ccc(Oc4ccccc4)cc3C)c2cc1OC` the inhibition was 1% (enzyme activity, inhibitor; 1 µM).
The remaining binding of `COc1ccc2cc(OCC3(C(=O)O)CN(C(=O)c4ccc(F)cc4)C3)ccc2c1` is reported as 100% (cell-free assay, competition with immobilised ligand; 1 µM).
The remaining activity of `CC(C)(O)[C@H]1CC[C@H](Nc2ccc3ncc(-c4cccc(C(F)(F)F)c4)n3n2)CC1` is reported as 98.1% (enzyme activity, inhibitor; 1 µM).
`O=C1NC(c2ccccn2)Sc2ccccc21` (centres unmarked) gave a remaining binding of 94% (cell-free assay, competition with immobilised ligand; 1 µM).
`CCN(CC)CCNC(=O)c1c(C)[nH]c(/C=C2\C(=O)Nc3ccc(F)cc32)c1C` has an inhibition of 55% (enzyme activity, inhibitor; 10 µM).
`O=C1NC(=O)c2cc(Nc3ccc(F)cc3)c(Nc3ccc(F)cc3)cc21` gave a remaining signal of 96.4% (cell-free assay; 0.5 µM).
The activity vs control of `COc1cc(/C=C/C(=O)CC(=O)/C=C/c2ccc(O)c(OC)c2)ccc1O` is reported as 108% (enzyme activity, inhibitor; 1 µM).
The remaining signal of `O=C1Nc2ccc(Cl)cc2C1=Cc1cc(Cl)c(O)c(Cl)c1` is reported as 91.5% (cell-free assay; 0.5 µM).
`CCOc1cc(-c2nncn2C)ccc1Nc1ncc2cc(C)nc(NCC(C)(C)C)c2n1` gave an inhibition of less than 15% (enzyme activity, inhibitor, FRET; 1 µM).
The activity vs control of `FC(F)(F)Oc1cccc(-c2cnc3ccc(-c4ccncc4)nn23)c1` is reported as 62% (enzyme activity, inhibitor, radiometric; 5 µM).
`Cc1c[nH]c2nccc(Oc3c(F)cc(Nc4cc(Cl)nc(N)n4)cc3F)c12` has a remaining binding of 92% (cell-free assay, competition with immobilised ligand; 0.1 µM).
For `CNC(=O)c1cc(Oc2ccc(NC(=O)Nc3ccc(Cl)c(C(F)(F)F)c3)cc2)ccn1`, the inhibition was -21% (enzyme activity, inhibitor; 10 µM).
For `CCS(=O)(=O)c1cc2cc(C[C@](O)(CC(C)(C)c3ccc(F)cc3C(N)=O)C(F)(F)F)[nH]c2cn1`, the remaining binding was 100% (cell-free assay, competition with immobilised ligand; 1 µM).
With `Cn1c(=O)n(-c2ccc(C(C)(C)C#N)cc2)c2c3cc(-c4cnc5ccccc5c4)ccc3ncc21` the remaining activity was 90% (enzyme activity, inhibitor; 10 µM).
For `COCCOc1nc(-c2ccc(Cl)nc2)nc2c1CN(C(=O)c1ncn3ccccc13)CC2`, the remaining binding was 100% (cell-free assay, competition with immobilised ligand; 0.1 µM).
`CN1CC(Oc2cnc(C#N)cc2-c2ccn3nc(NC(=O)C4CC4)cc3c2)C1` has an inhibition of 3% (enzyme activity, inhibitor; 1 µM).
